Here are results for 41 molecules from ChEMBL document CHEMBL4513216, “Probing the Open Global Health Chemical Diversity Library for Multistage-Active Starting Points for Next-Generation Antimalarials” (ACS Infect Dis, 2020).

This series in a line: Toxicity liver stage against HepG2, at 10uM. The class given is cell-based. Also on record: test concentration 10 uM, cell line HepG2-A16-CD81EGFP. The conditions noted are these: human, HepG2-A16-CD81EGFP cells; read-out: INHIBITION
Put shortly: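 Uninfected HepG2-A16-CD81EGFP cells, 3 × 10^3 per well, 1536-well, plated on prespotted compound at 10 μM final, parasite-free screening media added to match infected plates; puromycin 10 μM positive, DMSO 0.5% negative; run in parallel with 48 h PbLuc assay at 37 °C, 5% CO2; viability by CellTiter-Glo luminescence, normalized to controls.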
Consider `CC(=O)c1ccc(C(=O)NCCCOC(C)c2ccccc2)s1` (stereo unspecified), for which the cytotoxicity at 10 µM was -14.1%. With `COc1ccc(-c2n[nH]c(C)c2CC(=O)NCCN2CCOCC2)cc1` the figure was -13.4%; with `CCCc1cc(=O)n(CC(=O)NC(C)C)c(-n2nc(C)cc2C)n1`, 2.74%; with `Cc1nc(NC2CC2)c2c(n1)c(C)nn2C`, -3.79%.

As to `CCN(CC)C(=O)c1ccn(COc2ccccc2)n1`, the cytotoxicity at 10 µM was -0.911%. With `Cc1nccnc1C1CCN(C(=O)C(C)C)CC1` the figure was 3.25%; with `CC(C)N1CCOC(c2cc(CCO)[nH]n2)C1` (stereo unspecified), 1.47%. With `Cn1nccc1C(=O)N1Cc2ccccc2OC2(CCOCC2)C1` the figure was -24.7%; with `CC(=O)N1CCN(c2cc(C3CN(C(C)=O)CCO3)nc(C)n2)CC1` (stereo unspecified), -22.8%; with `COc1ccc(-c2cccc(CC3(C(=O)O)CCOCC3)c2)cc1`, -34.3%. As for `NC(=O)C1(CCCc2ccccn2)CCCN(Cc2ncc[nH]2)C1` (stereo unspecified), the figure is -0.00173%.

On to `CNC(=O)c1ccc(C2CN(C(=O)c3cnn(C)c3)CCO2)nc1` (stereo unspecified), for which the cytotoxicity at 10 µM is -24.2%.

For `O=C(Cn1cccnc1=O)NC(Cc1ccsc1)c1nccs1` (stereo unspecified), the cytotoxicity at 10 µM was -4.44%. With `Cc1n[nH]c(C)c1NC(=O)CCc1cccc(C2CCCN(C)C2)n1` (stereo unspecified) the figure was -6.19%.

On to `O=C(C1CCC1)N1CCCC(c2cccc(-n3ccnc3)n2)C1` (stereo unspecified), for which the cytotoxicity at 10 µM is -1.28%.

Consider `CCN1CCN(Cc2c(-c3ccco3)[nH]c3ncccc23)CC1`, for which the cytotoxicity at 10 µM was -5.91%.

In the case of `Cc1ncsc1-c1nnc(C2CCN(Cc3ccccc3Cl)CC2)o1`, the cytotoxicity at 10 µM was -6.86%.

Take `CN1CCC2(CC1)Cc1ccccc1CN(C(=O)CN)C2`: the cytotoxicity at 10 µM is -1.63%.

Take `COc1ccc(SC(C)C(=O)N2CCC(NC(=O)C3CC3)CC2)cc1` (stereo unspecified): the cytotoxicity at 10 µM is -9.11%. As for `O=C(NCCO)Nc1c(F)cccc1Oc1ccccc1`, the figure is 1.36%; as for `CC(=O)NCCC(=O)NC(C)c1sc(-c2ccccc2F)nc1C` (stereo unspecified), 7.92%; as for `Cc1c(NC(C)C(C)C)cccc1C(=O)NCc1cnn(C)c1` (stereo unspecified), 27%. Regarding `CCN(Cc1ccco1)C(=O)NCC(c1cccs1)N(C)C` (stereo unspecified), the cytotoxicity at 10 µM was 16.3%. On to `COc1ccc(NC(C)C(=O)N2CCN(c3ncccn3)CC2)cn1` (stereo unspecified), for which the cytotoxicity at 10 µM was -4.71%. As for `O=C1CN(CC2CC2)Cc2nc(NCc3ccccc3)sc21`, the cytotoxicity at 10 µM was -12.3%. With `CC(C)N(Cc1nc(-c2cccs2)no1)CC1CCC(=O)N1` (stereo unspecified) the figure was -0.475%; with `CSCC(=O)N1CCCC(CCC(=O)N(C)CCc2ccccn2)C1` (stereo unspecified), -3.09%; with `CCc1ccc(C2c3nc[nH]c3CCN2Cc2nccn2CC)nc1` (stereo unspecified), -0.123%. Take `CCC(NC1CSCCSC1)c1ccc(S(C)(=O)=O)cc1` (stereo unspecified): the cytotoxicity at 10 µM was -8.06%. As for `COCCN(C)CC(=O)N1CCCC2(CCC(=O)N(CC3CC3)C2)C1` (stereo unspecified), the figure is 0.502%; as for `COCc1noc(Cn2ccc3ncccc3c2=O)n1`, 1.56%. With `CNCc1cc(F)ccc1Oc1ccc(F)cc1` the figure was -1%; with `COC(=O)C(NC(=O)C1CCCC1)c1cc(F)ccc1F` (stereo unspecified), 5.67%; with `Cc1nccc(C(=O)N2CCCN(Cc3nccn3C(C)C)CC2)n1`, -10.2%. With `Cc1nc(C)n(CC2CCCN2CC(=O)Nc2c(C)n[nH]c2C)n1` (stereo unspecified) the figure was -7.66%; with `COc1cccc(CNCc2ccc(NC(=O)NC(C)C)cc2)c1`, -11.1%. For `Cc1ccc(CNC(=O)Cc2c(C)nc3c(c2C)c(=O)[nH]n3C)cc1`, the cytotoxicity at 10 µM was -8.6%. With `CCc1nnsc1C(=O)N1CCCN(Cc2ccc(C)cc2)CC1` the figure was -4.28%; with `Cc1ccc(NC(=O)C2CSCN2C(=O)c2cnn(C)c2)c(C)c1` (stereo unspecified), -3.97%; with `Cc1nc(N)c2ccc(C3CCCCN3)nc2n1` (stereo unspecified), -0.05%.

Consider `COc1ccc(-c2ccnc(C3CCNCC3)c2)cc1`, for which the cytotoxicity at 10 µM is -41.4%.
